High-throughput results deposited in PubChem BioAssay by Broad Institute.
ARNT-TACC3 inh: disrupts binding between human ARNT and TACC3; Q9Y6A5; AlphaScreen His-ARNT PAS-B/GST-TACC3 binding, luminescence; TACC3 fragment carries E629A point mutation; inhibition, % at 9.99 µM; 390,000 compounds, 0.66% hits;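 active means mean inhibition of replicates at least 50% and at least half of replicates each reaching 50%; inconclusive means half or more replicates reach 50% but mean below 50%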;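 further: 0% = complete ARNT plus TACC3 wells and 100% = ARNT alone without TACC3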
SIRT5 block: inhibitors of human sirtuin-5 desuccinylase; Q9NXA8; Purified SirT5, succinyl-peptide AMC, trypsin-coupled fluorescence; inhibition, % at 15 µM; 330,000 compounds, 1.1% hits; in the data active means inhibition above about 15%; inconclusive means no clear call, values can overlap the other calls
Target sequence (Q9NXA8 whole entry, looked up): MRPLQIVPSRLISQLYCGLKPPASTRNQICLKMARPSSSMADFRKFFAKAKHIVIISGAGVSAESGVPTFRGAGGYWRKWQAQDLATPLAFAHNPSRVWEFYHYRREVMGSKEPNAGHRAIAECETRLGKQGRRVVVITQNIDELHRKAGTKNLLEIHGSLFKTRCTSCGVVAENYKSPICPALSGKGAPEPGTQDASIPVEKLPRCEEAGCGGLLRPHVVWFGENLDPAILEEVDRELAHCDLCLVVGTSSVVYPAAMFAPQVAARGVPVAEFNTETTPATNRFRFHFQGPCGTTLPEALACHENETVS
DENV2 CPE: DENV2-induced cell death inhibition | DENV2-infected cells, cytopathic effect rescue, plate reader | CPE inhibition, % at 9.99 µM | 350,000 compounds, 1.7% hits | AID 651640; in the data active means CPE inhibition above about 20%, passing the limit was not always enough; inconclusive means no clear call, values can overlap the other calls; tested in BHK-21 cells;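 further: 0% = median of neutral control wells and 100% = median of positive control wells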
XiGFP reactiv: reactivates the inactive X chromosome in mouse fibroblasts; XiGFP mouse fibroblasts, % GFP-positive cells imaging, 3 d; cells co-treated with 5-aza-dC sensitizer; scaled so ellipticine positive control = 100%; activation, % at 7.58 µM; 360,000 compounds, 0.055% hits; AID 743238;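 active means mean normalized replicate activation at least 10% and every replicate at or above 10%; inconclusive means only one of the two criteria met; inactive means mean below 10% and not all replicates reach 10%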;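 further: 0% = median of on-plate neutral control wells and 100% = ellipticine 6 µM median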
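Material: SV40-immortalized XiGFP fibroblast cells, line 68-5-11 | Buffer or medium: DMEM containing 5-aza-dC | Dosing: One concentration, pinned | Times: 3 d treatment, 15 min room-temperature fixation | Controls: Ellipticine 6 µM positive control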
FN deposit inh: fibronectin deposition inhibition. AH1F fibroblasts, Alexa488-fibronectin deposition fluorescence, overnight. inhibition, % at 12.6 µM. 350,000 compounds, 0.086% hits;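 active means mean inhibition across replicates of 30% or more, regardless of how many single replicates reach that level; inconclusive means mean under 30% yet at least half of replicates reach 30%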;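 further: positive control wells lacked labelled fibronectin entirely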
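Schedule: 1 h cell adhesion before compound, then overnight fibronectin incubation; test system: AH1F fibroblast monolayer depositing Alexa488-labelled fibronectin into matrix; quantity: 10000 AH1F cells per well; probe or stimulus: fluorescent fibronectin at 24 nM final; signal: fluorescence, ex 485 nm, em 525 nm; evaluation: percent inhibition as loss of matrix-bound fibronectin fluorescence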
FGF22 binding: FGF22 (human) thermal shift binding. 340,000 compounds, 1.5% hits. AID 651658. activity (Tm shift, normalised), % at 9.99 µM. Q9HCT0. recombinant FGF22 thermal shift, SYPRO orange fluorescence; percent of sucrose octasulfate shift, DMSO zero;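 active means mean Tm shift, scaled 0 neutral to 100 positive control, at about 1.3% or above, every replicate too, limit read from the data; inconclusive means no clear call, values can overlap the other calls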
Target sequence (Q9HCT0 whole entry, looked up): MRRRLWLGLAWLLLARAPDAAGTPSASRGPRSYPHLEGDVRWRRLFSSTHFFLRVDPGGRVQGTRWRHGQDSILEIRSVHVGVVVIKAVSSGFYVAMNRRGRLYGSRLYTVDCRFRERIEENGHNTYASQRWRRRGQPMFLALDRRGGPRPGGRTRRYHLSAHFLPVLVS
Numbers without * were called inactive; ? = inconclusive; . = no result given. A selection: hits, their analogues and other compounds. The true share with any hit is near 3.8%.

SMILES | ARNT-TACC3 inh | SIRT5 block | DENV2 CPE | XiGFP reactiv | FN deposit inh | FGF22 binding
COc1ccc(NC(=O)Nc2ccc3c(c2)C(=O)N([C@@H](C)CO)C[C@H](C)[C@H](CN(C)C(=O)Nc2ccc4c(c2)OCO4)OCCCC[C@@H](C)O3)cc1 | 33 | 4 | -3 | 0 | . | -1
CC(OC(=O)C1CC(=O)N(Cc2ccco2)C1)C(=O)Nc1cccc(C#N)c1 (centres undefined) | -6 | -3 | 21* | 0 | -4 | 0
CC(C)c1onc(C(=O)Nc2cccc(Cl)c2)c1[N+](=O)[O-] | 5 | -5 | 17 | 0 | 15 | 43*
CCCC(=O)Nc1ccc2c(c1)C(=O)N(C)C[C@@H](OC)[C@H](C)CN(C(=O)Cc1cccnc1)[C@H](C)CO2 | -4 | 0 | -4 | 0 | 0 | 0
Cc1ccc(S(=O)(=O)Nc2ccc3c(c2)C(=O)N([C@H](C)CO)C[C@H](C)[C@@H](CN(C)S(=O)(=O)c2ccccc2)OCCCC[C@@H](C)O3)cc1 | -2 | 4 | ? | 0 | 4 | .
C[C@H](CO)N1C[C@H](C)[C@H](CN(C)S(=O)(=O)c2ccc(C#N)cc2)Oc2ncc(C#Cc3ccc(C(F)(F)F)cc3)cc2C1=O | . | 27* | -2 | 0 | 0 | .
Clc1ccc2nc3c4ccccc4cnn3c2c1 | -20 | 0 | -6 | 0 | 0 | 43*
Cc1cc(C)c2nc3sc(=Cc4ccc(-c5ccccc5C(=O)O)o4)c(=O)n3c2c1 | . | 2 | ? | 0 | 15 | 0
Cc1ccc(-c2cnc3c(c2)C(=O)N([C@H](C)CO)C[C@@H](C)[C@H](CN(C)C(=O)c2ccc(F)cc2)O3)cc1 | -1 | -1 | ? | -1 | . | 0
C[C@@H]1CCCCO[C@@H](CN(C)CC2CCCCC2)[C@H](C)CN([C@H](C)CO)C(=O)c2cc(NC(=O)CCCCCC(=O)Nc3ccccc3N)ccc2O1 | 1 | 20* | -1 | -1 | . | 0
Cc1nn(CC(=O)O)c(C)c1Cl | 0 | . | . | . | . | .
COc1cccc(S(=O)(=O)N2C[C@H](O)COC[C@@H]3O[C@H](CC(=O)Nc4ccccc4)CC[C@H]32)c1 | -1 | 4 | 6 | 0 | 3 | 0
CCOC(=O)C(C)OC(=O)C1=C(C)NC(=O)NC1c1ccc2c(c1)OCO2 (centres undefined) | -10 | 20* | 1 | 0 | -1 | 0
C=C(C)c1cccc(C(C)(C)NC(=O)Nc2ccc(OC)cc2)c1 | 1 | -2 | -3 | 0 | -3 | 43*
CCc1c(C2(O)CCCCC2)[nH]c2c(C(=O)OC)cc(Cl)cc12 | -9 | . | 30* | 0 | -10 | 0
COc1cccc(NC(=O)N2CC(=O)N3[C@H](CO)[C@@H](c4ccc(C5=CCCC5)cc4)[C@H]3C2)c1 | . | 0 | -10 | 0 | 3 | .
COCC(=O)Nc1ccc2c(c1)[C@H]1C[C@H](CC(=O)NCc3cccc(F)c3)O[C@@H](CO)[C@H]1O2 | -7 | 0 | -6 | 0 | -2 | 0
CCN(CC)c1ccc(C=Nc2cc(C)ccc2C)c(O)c1 | . | -2 | -2 | 0 | -1 | 0
O=C(NS(=O)(=O)c1ccccc1[N+](=O)[O-])c1ccccc1 | 0 | 2 | ? | 0 | . | 0
O=C(C[C@H]1CC[C@@H]2[C@H](COC[C@H](O)CN2C(=O)c2cccnc2)O1)NCc1ccc(Cl)cc1 | -13 | 3 | -4 | 0 | 1 | 0
Cc1ccc(S(=O)(=O)N[C@H]2CC[C@H](CCNC(=O)C3CCCC3)O[C@H]2CO)cc1 | -10 | -2 | 27* | 0 | -3 | 0
C[C@@H]1CN([C@@H](C)CO)C(=O)c2cccc(NS(=O)(=O)c3cccs3)c2O[C@H]1CN(C)Cc1ccccc1 | -5 | -5 | -13 | 0 | . | 1
CC(C)C[C@H]1CN(CCCC[C@H]2CNC(=O)C(=O)N2CCC2CCCCC2)C(=O)C(=O)N1CCc1ccccc1 | . | -3 | -5 | 0 | 2 | 0
CC(=O)N/N=C(\C)CCc1ccccc1 | -2 | 2 | 10 | 0 | 4 | 0
COc1ccc([C@H]2C[C@@H](n3cc(C4CC4)nn3)[C@H](O)CN2Cc2cccs2)cc1 | . | -1 | 35* | 1 | 10 | 0
SMILES | ARNT-TACC3 inh | SIRT5 block | DENV2 CPE | XiGFP reactiv | FN deposit inh | FGF22 binding
COc1ccc(-c2nc3ccccc3nc2-c2ccc(OC)c(OC)c2)cc1OC | -6 | 3 | -2 | 0 | -1 | 0
CC(C)[C@H]1C(=O)N[C@@H](c2ccccc2)CC=CC[C@H](C)Oc2ccccc2C(=O)N1C (mixture of isomers) | . | . | . | 0 | -10 | .
Cc1cc(C(=O)N[C@@H](c2ccccc2)[C@]2(C)C[C@H]2[C@@H](C)C(=O)Nc2ccc3ccccc3c2)no1 | -4 | . | 77* | 0 | -4 | 0
CO[C@@H]1CN(C)C(=O)c2ccc(NC(=O)Nc3cccc(F)c3)cc2OC[C@H](C)N(C(C)=O)C[C@@H]1C | 1 | 4 | 17 | 0 | 2 | -4
CCOCCCNC(=S)NC1CC2CCC(C1)N2Cc1ccccc1 (centres undefined) | -4 | -1 | 0 | 0 | 1 | 43
C/C(=N/NC(=O)c1sc(NS(=O)(=O)c2ccc(C)cc2)nc1C)c1sc(N)nc1C | -16 | 9 | -4 | 0 | 1 | 43*
CCC(=O)Nc1ccc2c(c1)C(=O)N(C)[C@H]1CC[C@H](CC(=O)Nc3cccc(F)c3)O[C@@H]1CO2 | -3 | -1 | 1 | 0 | 3 | 0
C[C@@H]1CCCCO[C@@H](CN(C)S(=O)(=O)c2cccs2)[C@@H](C)CN([C@@H](C)CO)C(=O)c2cc(NC(=O)Nc3cccc4ccccc34)ccc2O1 | 0 | . | -10 | 0 | . | 0
C[C@@H]1CCCCO[C@H](CN(C)C(=O)CCC(F)(F)F)[C@@H](C)CN([C@@H](C)CO)C(=O)c2cc(NC(=O)Nc3ccccc3)ccc2O1 | 1 | 0 | -2 | 0 | 0 | -1
COc1ccc(S(=O)(=O)Nc2ccc3c(c2)CC(=O)N([C@H](C)CO)C[C@@H](C)[C@H](CN(C)S(=O)(=O)c2ccc(F)cc2)O3)cc1 | 3 | . | 43* | 0 | . | 0
COc1ccc(C(C(=O)NC(C)(C)C)N(CCO)C(=O)CCC(=O)Nc2cc(C)on2)cc1 (centres undefined) | 1 | -4 | -7 | 0 | 8 | 43*
O=C(CNC(=O)c1cccc(Br)c1)N/N=C/c1cccs1 | 30 | -3 | 6 | 0 | -1 | 0
O=C(CC1C(=O)NCCN1Cc1ccc(-c2ccccc2)cc1)NCC1CC1 (centres undefined) | 2 | -1 | -3 | 0 | -3 | 44*
COc1ccc(CCn2nnc3ccccc3c2=O)cc1OC | . | . | 5 | 0 | 0 | 43*
CCc1ccc(NC(=O)CSc2nc3ccsc3c(=O)n2CCCCCC(=O)O)cc1 | -4 | -3 | -3 | 0 | -5 | 43*
